An excerpt weighted towards active compounds, which were near 2.8% of everything screened.
DENV2 CPE – inhibitors of DENV2 cytopathic effect; DENV2-infected cells, cytopathic effect rescue, plate reader; CPE inhibition, % at 9.99 µM; 350,000 compounds, 1.7% hits; AID 651640; in the data active = CPE inhibition above about 20%, passing the limit was not always enough; inconclusive = no clear call, values can overlap the other calls; tested in BHK-21 cells
E-selectin induc – induces E-selectin expression in human endothelial cells | HUVEC E-selectin immunofluorescence imaging; normalized: neutral wells 0, TNF-alpha wells 100 | activation, % at 7.58 µM | 260,000 compounds, 0.37% hits | P16581;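 active = mean E-selectin-positive cell signal at least 10% of the positive control, reached in at least 60% of replicates, without over 20% cell loss; inconclusive = no rule given, readout overlaps actives, possibly toxicity-flagged; inactive = the rest, including those meeting only one limit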
Target sequence (P16581 whole entry, looked up): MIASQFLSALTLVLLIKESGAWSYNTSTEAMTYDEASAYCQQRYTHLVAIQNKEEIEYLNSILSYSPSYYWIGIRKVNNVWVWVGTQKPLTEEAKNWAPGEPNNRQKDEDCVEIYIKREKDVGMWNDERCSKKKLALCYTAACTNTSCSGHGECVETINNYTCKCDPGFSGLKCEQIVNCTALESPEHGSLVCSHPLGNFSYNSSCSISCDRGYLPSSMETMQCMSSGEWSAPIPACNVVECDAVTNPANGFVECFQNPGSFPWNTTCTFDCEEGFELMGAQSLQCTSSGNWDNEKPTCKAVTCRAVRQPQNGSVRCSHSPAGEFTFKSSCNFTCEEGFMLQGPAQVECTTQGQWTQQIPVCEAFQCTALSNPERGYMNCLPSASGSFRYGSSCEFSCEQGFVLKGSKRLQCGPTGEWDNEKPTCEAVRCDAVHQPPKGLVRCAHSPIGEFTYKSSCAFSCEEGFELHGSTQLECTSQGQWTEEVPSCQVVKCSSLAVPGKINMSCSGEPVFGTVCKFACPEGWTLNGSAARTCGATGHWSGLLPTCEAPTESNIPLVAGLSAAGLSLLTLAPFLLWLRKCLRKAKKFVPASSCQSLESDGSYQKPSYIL
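Assay system: HUVEC, human umbilical vein endothelial cells / Amount: 3,000 HUVEC/well / Controls: TNF-alpha positive control, DMSO neutral control / Compound dosing: single concentration / Medium: EGM-2 over gelatin coat / Evaluation: percent E-selectin-positive cells / Signal: immunofluorescence imaging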
SIRT5 inh – inhibitors of human sirtuin-5 desuccinylase; Q9NXA8; Purified SirT5, succinyl-peptide AMC, trypsin-coupled fluorescence; inhibition, % at 15 µM; 330,000 compounds, 1.1% hits; in the data active = inhibition above about 15%; inconclusive = no clear call, values can overlap the other calls
Of the large screens only hits and unclear results are named; the others gave an inactive call.

C[C@H]1CN([C@@H](C)CO)C(=O)c2cc(NS(=O)(=O)c3ccc(Cl)cc3)ccc2O[C@@H]1CN(C)Cc1ccc(C(F)(F)F)cc1	none (no result: DENV2 CPE, SIRT5 inh)
COc1ccc(S(=O)(=O)N2CCCCN3[C@@H](CO)[C@H](c4ccc(C5=CCCC5)cc4)[C@@H]3C2)cc1	none
Cc1ccc(NS(=O)(=O)c2cccc(C(=O)N3CCCC(C)C3)c2)cc1 (stereo not drawn)	none (no result: E-selectin induc)
C[C@@H]1CCCCO[C@@H](CN(C)S(=O)(=O)c2cccs2)[C@H](C)CN([C@H](C)CO)C(=O)c2cc(NS(=O)(=O)c3ccccc3)ccc2O1	DENV2 CPE inconclusive
CCC(=O)Nc1ccc2c(c1)C(=O)N(C)C[C@@H](OC)[C@H](C)CN(C(=O)COC)[C@@H](C)CO2	DENV2 CPE 21 (no result: SIRT5 inh)
C[C@@H]1CN([C@@H](C)CO)C(=O)c2cc(NS(C)(=O)=O)ccc2O[C@H]1CN(C)Cc1ccc(-c2ccccc2)cc1	DENV2 CPE 31.6
Cn1nc(C(F)(F)F)c(-c2ccc(Br)cc2)c1NC(=O)c1nccnc1C(=O)O	none
Cc1ccc(S(=O)(=O)Nc2ccc3c(c2)CC(=O)N([C@H](C)CO)C[C@@H](C)[C@@H](CN(C)C(=O)Nc2c(C)noc2C)O3)cc1	none
CCN(CC)c1ccc(N=Cc2ccccc2[N+](=O)[O-])cc1	none (no result: E-selectin induc)
C[C@@H]1CN([C@H](C)CO)S(=O)(=O)c2ccc(C#CC3CC3)cc2O[C@H]1CN(C)C(=O)c1cccnc1	none
C[C@@H]1CCCCO[C@@H](CN(C)C(=O)Nc2ccc(C(F)(F)F)cc2)[C@@H](C)CN([C@H](C)CO)C(=O)c2cc(NC(=O)c3ccncc3)ccc2O1	DENV2 CPE 28 (no result: SIRT5 inh)
Cc1noc(C)c1S(=O)(=O)Nc1ccc2c(c1)C(=O)N([C@H](C)CO)C[C@@H](C)[C@@H](CN(C)C(=O)Nc1ccc(C(F)(F)F)cc1)OCCCC[C@@H](C)O2	DENV2 CPE inconclusive
CCC(=O)N1[C@H](CO)[C@H](c2ccc(C3=CCCC3)cc2)C12CN(C(=O)COC)C2	none
CCCNC(=O)[C@@H]1[C@@H](CO)[C@@H]2Cn3c(ccc(-c4ccccc4F)c3=O)[C@@H]2N1C	none
CSC1=NSC2=NC(=O)/C(=C/c3coc4ccc(O)cc4c3=O)C(=N)N12	SIRT5 inh 21 (no result: DENV2 CPE, E-selectin induc)
CO[C@H](CN(C)Cc1nccs1)[C@H](C)CN([C@@H](C)CO)S(=O)(=O)c1ccc(F)cc1	none
Cc1ccc(Cn2cc(CN3CC(N4CCSCC4)CS3(=O)=O)nn2)cc1 (stereo not drawn)	DENV2 CPE 31
Cc1c(NC(=O)c2ccc(COc3ccc4ccccc4c3)o2)c(=O)n(-c2ccccc2)n1C	none (no result: E-selectin induc)
CO[C@H]1CN(C)C(=O)c2ccc(NC(=O)NC(C)C)cc2OC[C@H](C)N(Cc2ccccc2)C[C@H]1C	SIRT5 inh 23
CCCN1C[C@H](C)[C@@H](OC)CN(C)C(=O)c2ccc(NC(=O)c3ccc(F)cc3)cc2OC[C@H]1C	none (no result: DENV2 CPE, SIRT5 inh)
CN(C)c1ccc(-c2cc3ccccc3c(=O)o2)cc1	DENV2 CPE 114 (no result: E-selectin induc, SIRT5 inh)
C[C@@H]1CN([C@H](C)CO)C(=O)Cc2cc(NC(=O)Cc3cn(C)c4ccccc34)ccc2O[C@@H]1CN(C)C(=O)Nc1ccc(C(F)(F)F)cc1	none
c1ccc(C[C@H]2CN=C(Nc3ccccc3)N2CC2CCCC2)cc1	SIRT5 inh 20.8
CCCNC(=O)[C@@H]1[C@@H](CO)[C@@H]2Cn3c(ccc(-c4ccc(F)cc4)c3=O)[C@H]1N2CC	none
COCCOC(=O)N1C(=O)[C@@]2(c3cc(C#Cc4ccc(OC)cc4)ccc31)[C@H](c1ccccc1OCCO)N1[C@H](c3ccccc3)[C@H](c3ccccc3)OC(=O)[C@H]1[C@@H]2C(=O)NC[C@H](O)c1ccccc1	none (no result: E-selectin induc)
CCCNC(=O)NC[C@@H]1[C@@H](c2ccc(C3=CCCC3)cc2)[C@@H](CO)N1C(=O)CC	DENV2 CPE 116
CCCNC(=O)C[C@H]1CC[C@@H]2[C@H](COc3ccc(NC(=O)CCC)cc3C(=O)N2C)O1	none
CC(C)CC#Cc1ccc2c(c1)O[C@@H](CN(C)C(=O)c1ccccc1)[C@H](C)CN([C@H](C)CO)S2(=O)=O	none
C[C@@H]1CN([C@H](C)CO)C(=O)c2cc(NC(=O)CCCN(C)C)ccc2O[C@@H](C)CCCCO[C@H]1CN(C)S(=O)(=O)c1ccccc1	DENV2 CPE 23
C[C@@H]1CCCCO[C@@H](CN(C)S(=O)(=O)c2ccc(F)cc2)[C@@H](C)CN([C@@H](C)CO)C(=O)c2cc(NS(=O)(=O)c3cn(C)cn3)ccc2O1	none (no result: E-selectin induc)
Cc1csc(NC(=O)COCC(=O)O)c1-c1nc2ccccc2s1	none
Cc1ccc(S(=O)(=O)Nc2ccc3c(c2)C(=O)N([C@H](C)CO)C[C@@H](C)[C@@H](CN(C)Cc2ccc(Cl)c(Cl)c2)OCCCC[C@H](C)O3)cc1	none (no result: E-selectin induc)
CCCc1nn2c(=O)cc(CSCC(=O)Nc3ccc(C)cc3)nc2s1	SIRT5 inh 36.2
CO[C@@H]1CN(C)C(=O)c2ccc(NC(=O)Nc3cccc(F)c3)cc2OC[C@@H](C)N(C(C)=O)C[C@H]1C	DENV2 CPE 109
C[C@@H]1CN([C@@H](C)CO)C(=O)c2cccc(NS(C)(=O)=O)c2O[C@H]1CN(C)C	none
CCN(CC(=O)Nc1ccc(OC)cc1)C(=O)c1ccc2c(c1)NC(=O)C(C)S2 (stereo not drawn)	DENV2 CPE inconclusive (no result: E-selectin induc)
O=S(=O)(c1ccc(F)cc1)N1CCCCN2[C@H](CO)[C@@H](c3ccc(C#CC4CC4)cc3)[C@@H]2C1	none
O=C(Nc1nc(-c2ccccn2)cs1)C1COc2ccccc2O1 (stereo not drawn)	none
C[C@@H]1CN([C@H](C)CO)C(=O)c2cc(N(C)C)ccc2O[C@@H](C)CCCCO[C@@H]1CN(C)C(=O)CCC(F)(F)F	DENV2 CPE 106
Cc1cc(C(=O)COc2ccc(C#N)cc2)c(C)n1-c1ccc2c(c1)OCO2	SIRT5 inh 35
CC1CCC(CN2C(Nc3ccccc3)=NC[C@@H]2Cc2ccccc2)CC1 (stereo partly drawn)	none (no result: SIRT5 inh)
CN1C(=O)c2cc(NC(=O)c3ccc4c(c3)OCO4)ccc2OC[C@H]2O[C@H](CC(=O)O)CC[C@@H]21	DENV2 CPE inconclusive
O=C(C[C@@H]1CC[C@@H](NC(=O)C2CCC2)[C@H](CO)O1)Nc1nccs1	none
CCCNC(=O)[C@H]1[C@H](CO)[C@H]2Cn3c(ccc(-c4ccc(F)cc4)c3=O)[C@@H]1N2CCC	none
C[C@@H]1CN([C@H](C)CO)S(=O)(=O)c2ccc(C3=CCCCC3)cc2O[C@H]1CN(C)S(=O)(=O)c1ccc(F)cc1	SIRT5 inh 30
Cc1cc(C(=O)Nc2cccc3c2O[C@@H](CN(C)S(=O)(=O)c2ccccc2)[C@H](C)CN([C@H](C)CO)C3=O)n(C)n1	none
Cc1cc2nc(NCCCO)n(CC(=O)c3cc(C(C)(C)C)c(O)c(C(C)(C)C)c3)c2cc1C	DENV2 CPE 32.3 (no result: SIRT5 inh)
CCC(=O)N1CCCCN2[C@H](CO)[C@H](c3ccc(-c4cccc(C#N)c4)cc3)[C@@H]2C1	SIRT5 inh 20.7
C[C@@H]1CN([C@@H](C)CO)C(=O)c2cc(C3=CCCC3)cnc2O[C@H]1CN(C)C(=O)Nc1ccc(C(F)(F)F)cc1	none
O=C(NCc1ccccc1)[C@@H]1[C@@H](CO)[C@@H]2Cn3c(ccc(-c4cccc(F)c4)c3=O)[C@H]1N2	none
C[C@H](CO)N1C[C@H](C)[C@H](CN(C)C(=O)Nc2ccccc2)Oc2ncc(C#CC(C)(C)O)cc2C1=O	DENV2 CPE 26
CN1C[C@@H]2[C@H](c3ccccc31)[C@H](CO)N2Cc1ccccc1	none (no result: DENV2 CPE, SIRT5 inh)
O=C(c1ccncc1)N1CC2(C1)[C@H](c1ccccc1)[C@H](CO)N2CC1CCCC1	none
COc1ccc(S(=O)(=O)N2C[C@@H](O)COC[C@H]3O[C@H](CC(=O)NCCCN4CCOCC4)CC[C@@H]32)cc1	none

Bioassay records from PubChem.
